UCH37 DUB inh: human UCH37 deubiquitinating enzyme inhibition. inhibition, % (concentration not given with the values). 330,000 compounds, 0.33% hits. purified proteasome/UCH37, Ub-AMC cleavage fluorescence. Q9Y5K5. AID 588478;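 active = mean inhibition over replicate wells above about 20%, limit read from the data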;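 also: 0% = compound-free wells with enzyme and 100% = wells lacking proteasome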
Target sequence (Q9Y5K5 whole entry, looked up): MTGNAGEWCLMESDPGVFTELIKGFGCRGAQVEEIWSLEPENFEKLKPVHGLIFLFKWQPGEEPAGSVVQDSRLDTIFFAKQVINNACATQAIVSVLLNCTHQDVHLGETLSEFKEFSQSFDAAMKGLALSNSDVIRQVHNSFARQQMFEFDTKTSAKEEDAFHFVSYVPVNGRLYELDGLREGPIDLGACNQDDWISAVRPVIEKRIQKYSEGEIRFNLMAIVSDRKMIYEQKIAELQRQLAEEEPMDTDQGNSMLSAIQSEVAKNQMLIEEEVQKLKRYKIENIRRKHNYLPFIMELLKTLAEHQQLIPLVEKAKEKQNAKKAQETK
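Material: Human UCH37 enzyme supplied as purified proteasome complex | Schedule: 30 min compound-proteasome preincubation then 25 min substrate reaction, room temperature | Detection: AMC fluorescence from Ub-AMC cleavage, excitation 355 nm, emission 460 nm | Benchmarks: Wells without proteasome as full block, compound-free enzyme plus substrate as uninhibited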
FAS-TE inh: blocks the thioesterase domain of human fatty acid synthase; AID 602261; inhibition, % at 15 µM; P49327; 360,000 compounds, 0.67% hits; recombinant FAS-TE, OMFH fluorogenic substrate, fluorescence endpoint;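 active = compounds whose normalised, plate-corrected inhibition of enzyme fluorescence in the single-dose primary screen is 50% or more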;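 also: 0% = DMSO with enzyme and 100% = substrate without enzyme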
ALR inh: inhibitors of human sulfhydryl oxidase ALR; inhibition, % (no concentration beside the values); AID 485317; P55789; 290,000 compounds, 3.8% hits; purified ALR, DTT oxidation, H2O2 HRP-luminol luminescence;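 active = mean replicate inhibition above about 79%, with every replicate also reaching it, limit read from the data; inconclusive = only one of the two criteria met; inactive = mean below limit and not every replicate reaching it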
HDAC3 inh: inhibitors of human histone deacetylase 3; 320,000 compounds, 0.15% hits; O15379; recombinant HDAC3, fluorogenic peptide/trypsin coupled, fluorescence; inhibition, % at 8.3 µM; in the data active = inhibition above about 26%, passing the limit was not always enough; inconclusive = no clear call, values can overlap the other calls
Rtt109 Vps75: blocks Candida albicans Rtt109/Vps75 acetyltransferase activity. purified Rtt109/Vps75, ThioGlo CoA-SH fluorescence, 4 h. Q5AAJ8. AID 540336. 330,000 compounds, 0.16% hits. inhibition, % at 34.9 µM;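 active = inhibition of at least 50% in every replicate; inconclusive = best replicate reaches 50% inhibition but some replicates fall short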
M18AAP inhibitor: blocks P. falciparum M18 aspartyl aminopeptidase | inhibition, % at 7.35 µM | recombinant PfM18AAP, H-Glu-NHMec fluorogenic cleavage | 290,000 compounds, 1.2% hits | AID 1822;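 active = inhibition above the campaign mean inhibition over all tested compounds plus 3 SD, cut at about 28% in these data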;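 also: 0% = plate median of test compound wells and 100% = 2 mM ZnCl2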
UCH37 confirm: reconfirmed inhibitor of human deubiquitinase UCH37 | inhibition, % at 20 µM | Proteasome-bound UCH37, Ub-AMC cleavage fluorescence | 480 compounds, 27% hits | shares compounds with UCH37 DUB inh;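 active = average inhibition over replicates above about 50%, so the earlier screening hit is confirmed, limit read from the data; inactive = the rest, counted as false positives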;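 also: based on cleavage rate fitted by regression over a 30 min kinetic read; 0% = proteasome plus Ub-AMC and 100% = Ub-AMC without proteasome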
* marks the source's active call; other numbers are inactive results; ? = inconclusive; . = no result given; ! = a repeat was not active. A selection: hits, their analogues and other compounds. The true share with any hit is near 4.6%.

SMILES	UCH37 DUB inh	FAS-TE inh	ALR inh	HDAC3 inh	Rtt109 Vps75	M18AAP inhibitor	UCH37 confirm
CCCCCCCCCCCCCCCC[n+]1ccccc1	79*	-111	.	.	75*!	.	97*
Nc1c(Cl)ncnc1NN=Cc1ccc2ccccc2n1	9	.	.	.	.	.	.
Cc1ccc2nc(C)c(C(=O)NN=Cc3cccs3)cc2c1	3	.	.	.	.	.	.
Cc1ccc(NC2=C(N3CCOCC3)C(=O)c3ccccc3C2=O)cc1	28*	11	8	3	5	11	26
COC1=C(c2ccccc2)C(=O)c2ccccc2C1=O	27*	30	-60	13	.	12	33
O=C(CSCCc1ccccn1)Nc1cccnc1Cl	5	-8	8	-3	-8	-3	.
O=C1C=C(N2CCCCC2)c2ccccc2C1=O	90*	18	-4	-1	.	.	147*
CC(=NNC(=O)c1ccc(Cn2cc([N+](=O)[O-])cn2)o1)c1cccc(NC(=O)C(C)C)c1	5	.	.	.	.	.	.
CC(=NNC(=O)CN1CCCCC1)c1ccccc1O	-1	.	.	.	.	.	.
CCOC(=O)c1c(C)oc2c1C(=O)c1ccccc1C2=O	28*	-3	-28	1	6	3	29
O=C(O)CN1C(=O)/C(=C\c2ccccc2OCc2ccc(Cl)cc2Cl)SC1=S	26*	39	87*	0	-2	3	54*
Nc1cc(S(=O)(=O)C(F)(F)F)ccc1C(=O)O	1	-8	10	2	4	10	.
CCCCCc1ccc(OCCC[n+]2ccccc2)c(CCCCC)c1	30*	0	-20	12	?	-2	36
O=C1C2ON(c3ccccc3)C(c3cccnc3)C2C(=O)N1c1ccccc1 (stereo unspecified)	-2	0	-3	2	-18	2	.
Cc1[nH]n(-c2ccccc2)c(=O)c1C(C[N+](=O)[O-])c1ccc(Br)cc1 (stereo unspecified)	29*	10	41	3	-2	30*	-21
COC(=O)c1cc(C)nc2c1C(=O)C(=O)C=C2N1CCOCC1	100*	9	4	2	6	6	100*
Oc1ccccc1C=N[n+]1ccccc1	8	.	.	.	.	.	.
Cc1ccc(-c2nc3cnccn3c2Nc2ccc3c(c2)OCO3)cc1	-29	13	.	0	5	13	.
COc1cc(C(C)=NN2CCOCC2)cc(OC)c1OC	4	.	.	.	.	.	.
COc1ccc(N(CC(=O)NN=Cc2ccc(OC3CSC3)cc2)S(=O)(=O)c2ccccc2)cc1	2	.	.	.	.	.	.
CCOC(=O)N1CCN(C2=C(NS(=O)(=O)c3ccc(C)cc3)C(=O)c3ccccc3C2=O)CC1	42*	13	-7	3	-3	31*	53*
CCCN1CCC(=NNc2ccc(S(=O)(=O)N3CCOCC3)cc2[N+](=O)[O-])CC1	44*	-8	-3	0	.	10	0
COc1cc(C=Nn2nnnc2N)ccc1O	-10	.	.	.	.	.	.
O=c1[nH]c(Nc2ccccc2)cc2cc(Br)ccc12	44*	30	-1	3	3	.	19
O=C(NCc1ccccc1)c1ccc(N2CCC3(CC2)CC(c2ccccc2)=NO3)c([N+](=O)[O-])c1	47*	9	0	7	-5	10	3
SMILES	UCH37 DUB inh	FAS-TE inh	ALR inh	HDAC3 inh	Rtt109 Vps75	M18AAP inhibitor	UCH37 confirm
Cc1c(C(=O)NN=Cc2cccnc2)sc(N)c1C#N	-4	.	.	.	.	.	.
CCC(C)(C)c1ccc(OCCCC[n+]2cccc(C)c2C)c(C(C)(C)CC)c1	38*	-1	-26	19	-2	3	59*
COc1cccc(NC(=O)c2ccccc2-c2ccccc2C(=O)O)c1	4	-3	-6	-4	-1	0	.
Cc1ccccc1-c1nc(CN2CCC(C(=O)NCCN3CCOCC3)CC2)c(C)o1	0	-4	-5	4	5	-2	.
O=C(NCCC1=CCCCC1)c1ccc(Br)o1	83*	0	.	.	3	1	91*
CCc1ccc(OCC(=O)NN=C(C)c2ccc(O)cc2O)cc1	17	.	.	.	.	.	.

Screening results deposited in PubChem by several laboratories.
